Redox H2O2 prof – compounds producing H2O2 with reducing agent – biochemical, NIH compound library profiling, artefact control for MLSCN library redox annotation, primary screen; DTT-dependent redox cycling H2O2, phenol red/HRP absorbance; 100% = 100 µM peroxide control, 0% = buffer; activation, % at 10 µM; 200,000 compounds, 0.03% hits;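 active = activation of at least 50% relative to the plate's high and low controls in the primary single-dose screen; inactive = activation below 50%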;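 also: compound incubated with DTT at 0.8 mM final as the reducing agent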
Lipid droplet – inhibitors of hepatocyte lipid droplet formation, primary screen, imaging, high-throughput imaging, BODIPY stain; AML12 mouse hepatocytes, oleate lipid droplets; inhibition, % at 6.5 µM; 240,000 compounds, 0.4% hits;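 active = lipid droplet intensity inhibited by at least 50%, with more than 500 cells counted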
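System: AML12 hepatocytes (mouse). Probe or stimulus: oleic acid at 100 µM to induce lipid droplet formation. Times: overnight treatment with compound plus oleate. Detection: Image-based BODIPY and DAPI two-channel analysis. Evaluation: percent inhibition of filter-corrected integrated lipid droplet intensity per well.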
T cruzi repl – inhibitors of intracellular T. cruzi growth, primary screen, luminescence, NIH3T3 host cells. T. cruzi beta-gal in NIH3T3, 90 h. AID 1885, 2009. inhibition, % (test concentration not listed). 300,000 compounds, 1.4% hits;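 active = mean inhibition across valid replicates above about 55%, limit read from the data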;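 also: signal also drops with host cell toxicity which is not excluded here; higher percent means less beta-gal luminescence so fewer parasites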
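Material: NIH/3T3 host cells with β-galactosidase reporter T. cruzi; Input: 5,000 host fibroblasts per well; Medium: DMEM, 2% fetal bovine serum; Compound: 50 nL DMSO compound solution per well; Schedule: 3 h host attachment, then at least 90 h co-culture; Detection: luminescent β-galactosidase signal after 60 min lysis.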
MPTP block – mitochondrial permeability transition pore inhibitors, primary screen, biochemical, isolated mouse mitochondria, absorbance. AID 602449, 2012. 360,000 compounds, 1.4% hits. Ca2+ swelling absorbance, 30 min. inhibition, % at 10 µM;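 active = inhibition of 50% or more, scaled per plate between neutral and stimulator controls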
L major viab – Leishmania major promastigote growth inhibition, primary screen; 200,000 compounds, 9% hits; inhibition, % at 10 µM; Leishmania major promastigotes, resazurin fluorescence viability; AID 1063, 2008; in the data active = inhibition above about 50%;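 also: promastigotes grown with compound for 44 hours at 28 °C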
Each line names hits and unclear results; the compound was inactive in the other large screens. Shown is part of a subset that was picked to be rich in hits.

C=CC[C@@H](CC(=O)N[C@@H](CO)Cc1ccccc1)C(=O)N[C@@H](COC(=O)[C@H](CC=C)CC(=O)OC(C)(C)C)Cc1c[nH]c2ccccc12	none (no result: Redox H2O2 prof, Lipid droplet, T cruzi repl, L major viab)
CC(OC(=O)c1ccccc1Br)C(=O)Nc1nc(-c2cccc([N+](=O)[O-])c2)cs1 (centres undefined)	none
Cc1ccc2cccc(OCCOCCOc3ccccc3Br)c2n1	L major viab 66.7
CC(=O)c1ccc(NC(=O)Cc2ccsc2)cc1	none (no result: Redox H2O2 prof, L major viab)
Cc1cc(SCC(=O)OCC(=O)NC(C)c2ccccc2)c(C)cc1Br (centres undefined)	L major viab 51.2
CCN(CC)CCNC(=O)c1ccc(NC(=O)c2cn(-c3ccccc3)nc2-c2cccs2)cc1	L major viab 100
Fc1ccc(NC(=S)NC2CC3CCC(C2)N3Cc2ccco2)cc1 (centres undefined)	L major viab 81.6
Cc1ccccc1NC(=O)N(CCc1nc2ccccc2[nH]1)Cc1ccccc1	L major viab 57.8
O=C(CSc1nnc2ccc(-c3ccc(F)cc3)nn12)NCC1CCCO1 (centres undefined)	none (no result: Redox H2O2 prof, Lipid droplet, L major viab)
COc1ccc(-c2cc(-c3ccccc3)c(C#N)c(SCC(=O)O)n2)cc1	none (no result: Redox H2O2 prof, Lipid droplet, L major viab)
CC(=O)c1c(C)[nH]c(C(=O)CSc2nc3ccc(C)cc3[nH]2)c1C	L major viab 92
COc1ccc([N+](=O)[O-])cc1NC(=O)Cc1ccc(C)cc1	L major viab 57.8
O=C(c1ccc2c(=O)n(Cc3ccc(Cl)cc3)c(=S)[nH]c2c1)N1CCCC1	none (no result: Redox H2O2 prof, L major viab)
Cc1ccc(-c2c[n+](Cc3ccc(Cl)c(Cl)c3)c3n2CCC3)cc1	L major viab 100
CCS(=O)(=O)N1Cc2ccccc2CC1C(=O)Nc1nnc(SCc2c(Cl)cccc2Cl)s1 (centres undefined)	L major viab 81
Cc1ccnc(Nc2nc(-c3ccccc3)cs2)c1	none (no result: Redox H2O2 prof, L major viab)
CC(CCN(C)C)OC(=O)c1ccc(C(C)c2ccccc2)o1 (centres undefined)	T cruzi repl 72, L major viab 100 (no result: Lipid droplet)
CC1(C)CC(N2CCCC2)=CC(=[N+]2CCCCC2)C1	T cruzi repl inconclusive, L major viab 100
CC1CN(C(=O)/C(C#N)=C2\N=C(NC(=O)c3ccc(F)cc3)c3ccccc32)CC(C)O1 (centres undefined)	none (no result: Redox H2O2 prof, L major viab)
CCOC(=O)C1(Cc2ccccc2)CCN(Cc2cc(OC)c3c(c2)OCO3)CC1	L major viab 91
CC(=O)OCC1OC(n2c(-c3ccc(Cl)cc3)ccc(C#N)c2=S)C(OC(C)=O)C(OC(C)=O)C1OC(C)=O (centres undefined)	none (no result: Redox H2O2 prof, Lipid droplet, T cruzi repl, L major viab)
c1ccc(N2CCN(Cc3nnnn3C3CCCCC3)CC2)cc1	none (no result: Lipid droplet)
CC(c1ccccc1)C(Cc1nc2ccccc2[nH]1)c1nc2ccccc2[nH]1 (centres undefined)	L major viab 95.0 (no result: MPTP block)
CC1(C)CC(=O)c2sc(N3CCCCC3)nc2C1	none (no result: Lipid droplet)
O=C1c2nccnc2C(=O)N1c1ccc(F)cc1	none (no result: T cruzi repl)
Cc1cccc(Cn2c(=O)n(-c3ccc(CC(=O)NCc4ccco4)cc3)c(=O)c3sccc32)c1	L major viab 63 (no result: Lipid droplet)
Cc1ccc2c(c1)N(C(=O)CCC(=O)N1CCC(C(N)=O)CC1)CC(C)O2 (centres undefined)	none (no result: Redox H2O2 prof, L major viab)
COC(=O)C(CC(=O)c1ccc(Br)cc1)n1nc(C)cc1C (centres undefined)	none (no result: Redox H2O2 prof, L major viab)
COc1ccc(C(=O)C2CCCN(Cc3ccc(C#CCCO)cc3)C2)cc1F (centres undefined)	T cruzi repl 58.9, L major viab 50.0
COCCNC(=S)NC1CC2CCCC(C1)N2Cc1cccs1 (centres undefined)	none (no result: Lipid droplet)
O=C(CCNC(=O)c1ccco1)Nc1ccc(OC(F)(F)F)cc1	none (no result: Redox H2O2 prof, L major viab)
Cc1ccc2c(CC(=O)NNC(=O)c3ccccc3)coc2c1	L major viab 55
Fc1ccc2c(c1)C(c1ccc(N3CCOCC3)cc1)=NNC(c1cccs1)=N2	none
Cc1ccc(C(=O)c2coc3c2C(=O)C(=O)c2ccccc2-3)cc1	L major viab 100.2
C=CCNc1nc(S(=O)Cc2ccc(C)cc2)nc2c1CCCC2 (centres undefined)	none
Cc1nc(SCc2ccccc2)c([N+](=O)[O-])[nH]1	L major viab 54.1 (no result: Redox H2O2 prof)
Cc1ccccc1Cn1nnc2c1C(=O)c1ccccc1C2=O	none (no result: Lipid droplet)
CN(CCOc1ccccc1)CC(O)COc1ccccc1 (centres undefined)	none (no result: Redox H2O2 prof, L major viab)
COc1ccc2cc3cc(C(=O)NCCN4CCN(Cc5ccccc5)CC4)oc3nc2c1	T cruzi repl 64, L major viab 95 (no result: Lipid droplet)
Nc1ccc(C(=O)N/N=C\c2cc(N=Nc3cccc4ccccc34)ccc2O)cc1	T cruzi repl 59, L major viab 99 (no result: Lipid droplet)
Cc1ccc(CN(C)CCc2ccccn2)cc1	T cruzi repl 67
CCn1c2ccccc2c2cc(NC(=O)Cc3ccc(S(=O)(=O)N4CCOCC4)s3)ccc21	T cruzi repl 69, L major viab 81
Cc1cccc(NC2=CC(=O)CC(C)(C)C2)c1C	none
Cc1nn(CC(=O)NCCCN2CCN(Cc3ccccc3)CC2)c(=O)c2cc(-c3ccccc3)nn12	none (no result: Redox H2O2 prof, L major viab)
CN(CCOc1ccccc1)CC(O)COCc1ccccc1F (centres undefined)	T cruzi repl 54.6 (no result: Redox H2O2 prof, L major viab)
COC(=O)C1=C(C)N(c2ccc(C)c(C)c2)/C(=C/c2ccco2)C1=O	L major viab 61.4
CCOC(=O)CN(C(=O)CSc1nnc2c(n1)[nH]c1ccc(OC)cc12)c1ccc(F)cc1	L major viab 90 (no result: Lipid droplet)
O=C(Nc1ccccc1-c1nc2ccccc2[nH]1)c1sc2ccccc2c1Cl	T cruzi repl 60.3 (no result: MPTP block)
C#CCN(C)CC/C=C1\c2ccccc2CSc2ccccc21	L major viab 65
Cc1ccccc1-c1cccc([C@@H]2C[C@H]3C(CN2)CON3C)c1 (some centres undefined)	none (no result: Redox H2O2 prof, Lipid droplet, T cruzi repl, L major viab)
COc1ccc(-n2c(SCC(=O)N/N=C(\C)c3cccnc3)nc3ccccc3c2=O)cc1	none (no result: Redox H2O2 prof, L major viab)
COc1ccc(-c2cn(Cc3ccc(C(N)=O)cc3)c(-c3ccc(Cl)nc3)n2)cc1	none (no result: Redox H2O2 prof, Lipid droplet, T cruzi repl, L major viab)
CC(C)CNS(=O)(=O)c1ccc(Br)cc1N1CCC[C@@H]1CO	none (no result: Redox H2O2 prof, Lipid droplet, T cruzi repl, L major viab)
Oc1c(Cl)cc(Cl)cc1CNc1ccccn1	none (no result: Redox H2O2 prof, Lipid droplet, L major viab)
CCCC[C@@H]1CNC(=O)C(=O)N1CCCCC1CCCCC1	none (no result: Redox H2O2 prof, Lipid droplet, T cruzi repl, L major viab)
O=C(Nc1nc2ccccc2n1CCN1CCOCC1)c1ccccc1	none (no result: Redox H2O2 prof, L major viab)
COC(=O)c1ccc(CSc2nc3ccc(C)cc3[nH]2)o1	L major viab 87
COc1ccc(Cl)cc1S(=O)(=O)NC(C)C(=O)NCc1ccncc1 (centres undefined)	none (no result: Redox H2O2 prof, L major viab)
CC(C)n1c(SCC(=O)NC2CC2)nnc1-c1ccco1	none (no result: Redox H2O2 prof, L major viab)
O=C(CCl)N(c1ccccc1)c1c[nH]c2ccccc12	L major viab 97 (no result: Lipid droplet)
O=C(CCCN1Cc2ccccc2C1)c1ccc(F)cc1	L major viab 93.0 (no result: Lipid droplet)
CCN1/C(=C/C=C/C=C/c2sc3ccccc3[n+]2CC)Sc2ccccc21	T cruzi repl 58.0, L major viab 100.4 (no result: MPTP block)
Cc1ccc(-c2nnc(SCC(=O)Nc3cccc(C(=O)N4CCOCC4)c3)n2C)cc1	none

Screening data deposited in PubChem by several laboratories.
